{"source": "PubChem BioAssay AID488902", "about": "(Broad Institute, 2010)", "note": "Calls of active or inactive are those of the source.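 How the source made its calls: active means rising caspase curve whose AC50 is at most ten times the top dose tested; inconclusive means flat fit between 30 and 70%, or a poor fit; inactive means the rest.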"}
{"system": "not listed separately", "assay": "caspase activation in wild-type MEFs, dose response, counter-screen for A1 (Bcl2-A1) inhibitor project, cell-based, wild-type MEF, Caspase-Glo luminescence, dry powder (AID 488902)", "conditions": "wild-type MEF caspase activation, Caspase-Glo luminescence, 3 h; at 135 µM (top of the series)", "in_short": "(§1)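 Material: wild-type mouse embryonic fibroblasts, unprimed by A1-BIM, not A1-dependent; quantity: 2500 cells/well; buffer or medium: RPMI-1640 plus 10% FBS; dosing: dose-response series from dry powder, 100 nL pinned per well; incubation: 3 h compound treatment at 37 °C, 1 h reagent step; detection: CaspaseGlo luminescence; read-out: caspase activation level in compound-treated cells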"}
{"molecule": "CC(=O)N[C@H]1[C@H](O[C@H]2CC[C@@]3(C)C(CC[C@]4(C)C3CC=C3[C@@H]5CC(C)(C)CC[C@]5(C(=O)OC5OCC(O)C(O)C5O)C(O)C[C@]34C)C2(C)C)O[C@H](COC2OCC(O)C(OC3OCC(O)C(O)C3O)C2O)[C@@H](O[C@@H]2O[C@@H](C)[C@H](O)[C@@H](O)[C@H]2O[C@@H]2O[C@@H](C)[C@H](O)[C@@H](O)[C@H]2O)[C@@H]1O", "note": "(stereo not given in full)", "caspase activation": "-0.32% (inactive)"}
{"system": "not listed separately", "assay": "caspase activation in wild-type MEFs, dose response, counter-screen for A1 (Bcl2-A1) inhibitor project, cell-based, wild-type MEF, Caspase-Glo luminescence, dry powder (AID 488902)", "conditions": "wild-type MEF caspase activation, Caspase-Glo luminescence, 3 h; at 150 µM (top of the series)", "in_short": "as §1"}
{"molecule": "CC(=O)OC(C)(C)/C=C/C(=O)[C@](C)(O)C1[C@H](O)C[C@@]2(C)C3CC=C4C(C[C@H](O)C(=O)C4(C)C)[C@]3(C)C(=O)C[C@]12C", "note": "(stereo not given in full)", "caspase activation": "0.64% (inactive)"}
{"molecule": "Cc1c(CCOC(=O)c2ccc(N3CCOCC3)c([N+](=O)[O-])c2)sc[n+]1CC#N", "caspase activation": "0.157% (inactive)"}
{"molecule": "CCSc1nnc(NC(=O)c2nc(S(=O)(=O)Cc3ccc(F)cc3)ncc2Cl)s1", "caspase activation": "-2.01% (inactive)"}
{"molecule": "COc1cc(/C=C(/C#N)c2nc3ccccc3[nH]2)ccc1OCC(=O)Nc1ccccc1C(C)C", "caspase activation": "0.773% (inactive)"}
{"molecule": "C=C1[C@@H](C)[C@H]2[C@H](Cc3ccccc3)NC(=O)[C@]23[C@H](OC(C)=O)/C=C/[C@](C)(O)C(=O)[C@@H](C)C/C=C/[C@H]3[C@@H]1O", "caspase activation": "-0.119% (inactive)"}
{"molecule": "Cc1cccc(CS(=O)(=O)c2ncc(Cl)c(C(=O)Nc3nnc(C(C)C)s3)n2)c1", "caspase activation": "-1.13% (inactive)"}
{"molecule": "CCOC(=O)CSC1=N/C(=C/c2ccc(-n3cncn3)cc2)C(=O)N1C(C)=O", "caspase activation": "2.7% (inactive)"}
{"molecule": "CC(C)(C)n1nc(-c2ccc(Cl)cc2)c2c(N)ncnc21", "caspase activation": "2.53% (inactive)"}
{"molecule": "Cc1ccc(Sc2c([N+](=O)[O-])c(=O)n(C)c3ccccc23)cc1", "caspase activation": "1.56% (inactive)"}
{"molecule": "O=C(CCl)N=c1sccn1Cc1ccccc1Cl", "caspase activation": "0.637% (inactive)"}
{"molecule": "CCc1nnc(NC(=O)c2nc(S(=O)(=O)Cc3ccccc3)ncc2Cl)s1", "caspase activation": "-0.316% (inactive)"}
{"molecule": "O=C(Oc1cccc(/C=N/Nc2nc(Nc3ccccc3)nc(N3CCOCC3)n2)c1)c1ccco1", "caspase activation": "0.0158% (inactive)"}
{"molecule": "Nc1nc(F)nc2c1ncn2[C@@H]1O[C@H](CO)[C@@H](O)[C@H]1O", "caspase activation": "-0.43% (inactive)"}
{"molecule": "Cn1c(=NC(=O)CCl)sc2ccccc21", "caspase activation": "0.0802% (inactive)"}
{"molecule": "C/C1=C/C(=O)O[C@@H]2C[C@@H](CC[C@H](C)/C=C\\CC1)O[C@@](O)(C1CSC(=O)N1)C2", "note": "(stereo not given in full)", "caspase activation": "0.912% (inactive)"}
{"molecule": "C=C1[C@@H](C)[C@H]2[C@H](Cc3ccccc3)NC(=O)[C@]23OC(=O)/C=C\\[C@H](O)CCC[C@@H](C)C/C=C/[C@H]3[C@@H]1O", "caspase activation": "0.465% (inactive)"}
{"molecule": "Cc1ccc(CS(=O)(=O)c2ncc(Cl)c(C(=O)Nc3nnc(C(C)C)s3)n2)cc1", "caspase activation": "-1.41% (inactive)"}
{"molecule": "COc1cccc(C(=O)C(C#N)=C(SC)SC)c1", "caspase activation": "-1.91% (inactive)"}
{"molecule": "Cc1c(C=O)c(C=O)c(C)n1Cc1ccccc1", "caspase activation": "1.13% (inactive)"}
{"system": "wild-type MEF caspase activation, Caspase-Glo luminescence, 3 h", "assay": "caspase activation in wild-type MEFs, dose response, counter-screen for A1 (Bcl2-A1) inhibitor project, cell-based, wild-type MEF, Caspase-Glo luminescence, dry powder (AID 488902)", "conditions": "not given", "in_short": "as §1"}
{"molecule": "COc1cc(CN2CCN(c3cc(C)ccc3C)CC2)ccc1O", "AC50": "> 150 µM (inactive)"}
{"molecule": "CCc1cc2c(=O)c(-c3cnn(-c4ccccc4)c3)c(C)oc2cc1OCC(=O)Nc1cccc(C)c1", "AC50": "2.93 µM"}
{"molecule": "Cc1cc(C(=O)CCl)c(C)n1CCc1ccc(Cl)cc1", "AC50": "16.3 µM"}
{"molecule": "Cc1cccc(NC(=O)/C(C#N)=C/c2cn(CC(=O)NCc3ccco3)c3ccccc23)c1", "AC50": "4.34 µM"}
{"molecule": "COc1ccc(N(C(=O)CCl)C(C(=O)NCCc2ccccc2)c2cccs2)cc1Cl", "note": "(stereo not given)", "AC50": "15.5 µM"}
